ChEMBL document CHEMBL2046387, “Discovery of Brain-Penetrant, Irreversible Kynurenine Aminotransferase II Inhibitors for Schizophrenia” (ACS Med Chem Lett, 2012)
Activity calls are given as the source filed them. The rule behind the calls is not given here.

Key:
[1] = molecular target: T1, Kynurenine/alpha-aminoadipate aminotransferase, mitochondrial (Homo sapiens, UniProt Q8N5Z0); assay: Ratio of Kinact to Ki for human recombinant KAT2 using L-kynurenine as substrate
Method in brief: (§1)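 Second-order rate constant kinact/Ki determined for human and rat KAT II; values are geometric or arithmetic means of at least three experiments (some n = 2).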
Target sequence in this assay (Q8N5Z0 30-425 limits assumed): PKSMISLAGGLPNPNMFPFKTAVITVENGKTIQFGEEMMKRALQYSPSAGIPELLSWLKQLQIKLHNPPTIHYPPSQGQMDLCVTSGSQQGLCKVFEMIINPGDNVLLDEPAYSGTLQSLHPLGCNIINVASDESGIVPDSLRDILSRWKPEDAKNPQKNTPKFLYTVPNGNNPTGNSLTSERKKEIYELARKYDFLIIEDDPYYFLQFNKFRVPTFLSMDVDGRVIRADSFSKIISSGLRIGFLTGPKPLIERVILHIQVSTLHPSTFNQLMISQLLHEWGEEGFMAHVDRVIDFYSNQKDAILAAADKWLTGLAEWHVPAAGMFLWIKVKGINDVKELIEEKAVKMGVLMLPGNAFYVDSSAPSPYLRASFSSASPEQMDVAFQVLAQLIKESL

[2] = molecular target: T1, Kynurenine/alpha-aminoadipate aminotransferase, mitochondrial; assay: Inhibition of human recombinant KAT2 assessed as conversion of L-kynurenine into kynurenic acid after 15 to 20 hrs
Method in brief: (§2)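 Human and rat KAT II enzyme assays run with 30 nM enzyme; IC50 reported as geometric mean of at least three independent determinations (some n = 1 or 2).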
Target sequence in this assay (Q8N5Z0 whole entry): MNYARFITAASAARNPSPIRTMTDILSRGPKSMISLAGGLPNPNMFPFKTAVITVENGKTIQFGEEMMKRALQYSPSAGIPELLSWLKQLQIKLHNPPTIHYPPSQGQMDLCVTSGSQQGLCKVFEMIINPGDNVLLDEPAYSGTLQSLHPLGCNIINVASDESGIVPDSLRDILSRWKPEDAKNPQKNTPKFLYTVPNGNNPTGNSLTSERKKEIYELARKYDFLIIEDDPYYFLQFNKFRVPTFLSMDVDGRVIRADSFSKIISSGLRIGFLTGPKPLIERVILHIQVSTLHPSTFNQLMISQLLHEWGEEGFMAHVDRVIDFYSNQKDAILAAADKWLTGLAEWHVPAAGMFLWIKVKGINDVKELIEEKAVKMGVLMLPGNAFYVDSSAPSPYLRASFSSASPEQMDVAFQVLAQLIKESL

[3] = molecular target: Kynurenine/alpha-aminoadipate aminotransferase, mitochondrial (Rattus norvegicus, UniProt Q64602); assay: Inhibition of rat recombinant KAT2 assessed as conversion of L-kynurenine into kynurenic acid after 15 to 20 hrs; method in brief: as §2
Chain of Kynurenine/alpha-aminoadipate aminotransferase, mitochondrial (Rattus norvegicus, UniProt Q64602) (Q64602 whole entry): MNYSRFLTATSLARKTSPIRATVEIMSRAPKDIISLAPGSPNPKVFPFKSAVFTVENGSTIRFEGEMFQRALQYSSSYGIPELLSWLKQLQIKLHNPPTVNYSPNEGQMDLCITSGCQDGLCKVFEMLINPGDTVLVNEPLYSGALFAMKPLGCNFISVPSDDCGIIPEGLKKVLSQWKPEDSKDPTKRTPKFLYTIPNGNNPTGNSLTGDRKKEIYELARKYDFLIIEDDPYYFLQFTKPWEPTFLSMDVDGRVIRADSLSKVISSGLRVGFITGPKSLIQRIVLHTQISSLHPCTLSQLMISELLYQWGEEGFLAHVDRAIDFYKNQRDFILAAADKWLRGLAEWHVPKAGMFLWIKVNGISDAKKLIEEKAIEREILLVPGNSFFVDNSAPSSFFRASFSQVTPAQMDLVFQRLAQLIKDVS

[4] = Drug level in Sprague-Dawley rat cerebrospinal fluid at 10 mg/kg, sc after 0.25 hrs; format: ADME, organism-based; parameters: dose 10 mg/kg, route subcutaneous; settings: read-out: Drug uptake
Method in brief: (§3)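 Rats dosed 10 mg/kg subcutaneously; drug levels measured in CSF and plasma/brain at 0.25 h post-dose; free levels derived using measured rat brain and plasma unbound fractions.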

Brain = assay: Free brain concentration in Sprague-Dawley rat at 10 mg/kg, sc after 0.25 hrs; format: ADME, organism-based; parameters: dose 10 mg/kg, route subcutaneous; settings: in vivo; method in brief: as §3
Plasma = assay: Free plasma concentration in Sprague-Dawley rat at 10 mg/kg, sc after 0.25 hrs; format: ADME, organism-based; parameters: dose 10 mg/kg, route subcutaneous; settings: in vivo; method in brief: as §3
[5] = Fraction unbound in rat brain at 1 uM by equilibrium dialysis method; format: ADME, tissue-based
[6] = Fraction unbound in rat plasma at 1 uM by equilibrium dialysis method; format: ADME, cell-free
[7] = molecular target: Kynurenine/alpha-aminoadipate aminotransferase, mitochondrial (Rattus norvegicus) (UniProt Q64602); assay: Ratio of Kinact to Ki for rat recombinant KAT2 using L-kynurenine as substrate; method in brief: as §1
Chain of Kynurenine/alpha-aminoadipate aminotransferase, mitochondrial (Rattus norvegicus) (Q64602 30-425 limits assumed): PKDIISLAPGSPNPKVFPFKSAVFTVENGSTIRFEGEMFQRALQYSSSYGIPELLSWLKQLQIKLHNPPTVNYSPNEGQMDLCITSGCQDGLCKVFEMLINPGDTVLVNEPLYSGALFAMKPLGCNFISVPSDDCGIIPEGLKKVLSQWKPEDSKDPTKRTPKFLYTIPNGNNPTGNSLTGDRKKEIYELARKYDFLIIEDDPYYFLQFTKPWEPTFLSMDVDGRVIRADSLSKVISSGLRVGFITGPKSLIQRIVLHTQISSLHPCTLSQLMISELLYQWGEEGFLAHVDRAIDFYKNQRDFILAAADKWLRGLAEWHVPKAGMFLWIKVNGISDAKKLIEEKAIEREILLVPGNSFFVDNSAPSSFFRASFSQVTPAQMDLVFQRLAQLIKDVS

[8] = molecular target: T2, Kynurenine--oxoglutarate transaminase 1 (Homo sapiens, UniProt Q16773); assay: Inhibition of human KAT1
T2 sequence (Q16773 whole entry): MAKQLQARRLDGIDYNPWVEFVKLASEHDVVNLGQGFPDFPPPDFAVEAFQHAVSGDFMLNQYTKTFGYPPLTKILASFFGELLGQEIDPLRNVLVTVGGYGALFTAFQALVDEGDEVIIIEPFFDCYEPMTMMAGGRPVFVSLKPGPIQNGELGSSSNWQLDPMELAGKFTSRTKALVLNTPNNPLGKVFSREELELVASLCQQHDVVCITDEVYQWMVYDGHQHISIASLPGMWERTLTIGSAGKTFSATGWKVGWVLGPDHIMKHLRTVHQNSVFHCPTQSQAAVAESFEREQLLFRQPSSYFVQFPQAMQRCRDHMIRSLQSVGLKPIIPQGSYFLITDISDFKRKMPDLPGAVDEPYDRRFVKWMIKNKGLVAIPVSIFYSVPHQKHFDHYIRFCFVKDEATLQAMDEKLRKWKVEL

[9] = molecular target: Kynurenine--oxoglutarate transaminase 3 (Homo sapiens, UniProt Q6YP21); assay: Inhibition of human KAT3
Chain of Kynurenine--oxoglutarate transaminase 3 (Q6YP21 whole entry): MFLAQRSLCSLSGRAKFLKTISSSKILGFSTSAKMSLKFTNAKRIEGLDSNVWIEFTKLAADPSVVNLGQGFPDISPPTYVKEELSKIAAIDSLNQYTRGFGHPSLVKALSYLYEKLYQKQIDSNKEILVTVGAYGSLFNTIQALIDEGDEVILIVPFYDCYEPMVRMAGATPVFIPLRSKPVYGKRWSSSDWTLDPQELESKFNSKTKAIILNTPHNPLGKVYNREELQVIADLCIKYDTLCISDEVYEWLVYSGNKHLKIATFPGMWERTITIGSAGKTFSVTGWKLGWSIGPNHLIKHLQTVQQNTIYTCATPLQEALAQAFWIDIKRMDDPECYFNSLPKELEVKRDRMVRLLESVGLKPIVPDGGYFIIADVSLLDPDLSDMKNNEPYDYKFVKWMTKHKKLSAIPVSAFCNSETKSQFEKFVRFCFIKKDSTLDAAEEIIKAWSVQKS

[10] = Inhibition of human KAT4
[11] = Lipophilicity, log D of the compound; format: physicochemical; settings: octanol/water
[12] = Ratio of free drug level in plasma to brain in Sprague-Dawley rat at 10 mg/kg, sc after 0.25 hrs; format: ADME, organism-based; parameters: dose 10 mg/kg, route subcutaneous; settings: in vivo
Method in brief: (§4)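 Rat dosed 10 mg/kg sc; drug concentrations in plasma, brain and CSF measured at 0.25 h. Free plasma and free brain levels corrected using fraction unbound from rat plasma protein binding and brain binding assays. Exposure ratios taken from free plasma, free brain and CSF concentrations.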

[13] = Ratio of free drug level in cerebrospinal fluid to brain in Sprague-Dawley rat at 10 mg/kg, sc after 0.25 hrs; format: ADME, organism-based; parameters: dose 10 mg/kg, route subcutaneous; settings: in vivo; method in brief: as §4
Rattus norvegicus [14] = assay: Reduction of […] level in freely moving Sprague-Dawley rat dialysates from prefrontal cortex at 10 mg/kg, sc after 1 hr by microdialysis analysis relative to control; format: functional; parameters: scale not given: the % may be the effect or the level left; settings: route subcutaneous
Method in brief: (§5)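 Freely moving rats given 10 mg/kg sc at time 0; KYNA in prefrontal cortex dialysates monitored over time by microdialysis; expressed as percent of each animal's basal KYNA, means ± SEM, n = 11–14 per group.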

Rattus norvegicus [15] = assay: Reduction of […] level in freely moving Sprague-Dawley rat dialysates from prefrontal cortex at 10 mg/kg, sc after 20 hrs by microdialysis analysis; format: functional, organism-based; parameters: dose 10 mg/kg; method in brief: as §5

SMILES	Ratio [1]	IC50 [2]	IC50 [3]	Ratio [7]	further results
COc1cccc2c1N(O)C(=O)[C@@H](N)C2	21.3 M⁻¹ s⁻¹	572 nM	> 10000 nM	–	–
N[C@H]1Cc2ccccc2N(O)C1=O	18500 M⁻¹ s⁻¹	23 nM	263 nM	573 M⁻¹ s⁻¹	concentration at 0.25 h [4]: 4.06 µM; Drug uptake(free) (Brain): 3.76 µM; Cp(f) (Plasma): 10.2 µM; fraction unbound at 1 µM [5]: 0.393; fraction unbound at 1 µM [6]: 0.893; IC50 [8]: 22000 nM; IC50 [9]: 11000 nM; IC50 [10]: > 50000 nM; logD [11]: -0.7; Ratio [12]: 2.7; Ratio [13]: 1.1; Activity (Rattus norvegicus [14]): 50%; Activity (Rattus norvegicus [15]): inactive
N[C@H]1Cc2cccc(C(F)(F)F)c2N(O)C1=O	541 M⁻¹ s⁻¹	174 nM	> 6810 nM	–	–
N[C@H]1Cc2cccc(F)c2N(O)C1=O	5310 M⁻¹ s⁻¹	40 nM	631 nM	57 M⁻¹ s⁻¹	–
N[C@H]1Cc2cccc(Cl)c2N(O)C1=O	42 M⁻¹ s⁻¹	252 nM	> 10000 nM	–	–
Cc1ccc2c(c1)N(O)C(=O)[C@@H](N)C2	33400 M⁻¹ s⁻¹	37 nM	368 nM	590 M⁻¹ s⁻¹	–
CC1(N)Cc2ccccc2N(O)C1=O (configuration not stated)	–	> 10000 nM	> 10000 nM	–	–
N[C@H]1Cc2cc(Cl)ccc2N(O)C1=O	19000 M⁻¹ s⁻¹	36 nM	258 nM	465 M⁻¹ s⁻¹	–
Cc1cccc2c1C[C@H](N)C(=O)N2O	–	319 nM	> 10000 nM	–	–
Cc1cccc2c1N(O)C(=O)[C@@H](N)C2	–	1050 nM	> 10000 nM	–	–
N[C@H]1Cc2ccc(Cl)cc2N(O)C1=O	28300 M⁻¹ s⁻¹	29 nM	118 nM	1170 M⁻¹ s⁻¹	–

The next lines start with results.

Ratio [1]	IC50 [2]	IC50 [3]	Ratio [7]	SMILES	further results
6680 M⁻¹ s⁻¹	45 nM	2060 nM	–	N[C@H]1Cc2c(F)cccc2N(O)C1=O	–
–	> 10000 nM	> 10000 nM	–	N[C@H]1Cc2c(cccc2C(F)(F)F)N(O)C1=O	–
1940 M⁻¹ s⁻¹	179 nM	> 4920 nM	–	COc1cccc2c1C[C@H](N)C(=O)N2O	–
–	> 10000 nM	> 10000 nM	–	CON1C(=O)[C@@H](N)Cc2ccccc21	–
–	> 10000 nM	–	–	N[C@H]1Cc2ccccc2NC1=O	–
11900 M⁻¹ s⁻¹	30 nM	402 nM	167 M⁻¹ s⁻¹	Cc1ccc2c(c1)C[C@H](N)C(=O)N2O	–
31700 M⁻¹ s⁻¹	22 nM	137 nM	1840 M⁻¹ s⁻¹	COc1ccc2c(c1)N(O)C(=O)[C@@H](N)C2	–
–	219 nM	1170 nM	–	N[C@@H]1Cc2ccccc2N(O)C1=O	–
15300 M⁻¹ s⁻¹	29 nM	488 nM	102 M⁻¹ s⁻¹	N[C@H]1Cc2cc(C(F)(F)F)ccc2N(O)C1=O	–
9.5 M⁻¹ s⁻¹	349 nM	> 7970 nM	–	N[C@H]1Cc2c(Cl)cccc2N(O)C1=O	–
–	–	> 1330 nM	–	C[C@H]1c2ccccc2N(O)C(=O)[C@H]1N	–
